Experimental data published in ChEMBL document CHEMBL1122007, “A comparison of the inhibition of growth of methotrexate-resistant and -sensitive leukemia cells in culture by triazines. Evidence for a new mechanism of cell resistance to methotrexate” (1982).

Each compound was assayed on L5178Y (assay: Compound was tested in vitro for concentration required to decrease 50% growth rate of murine leukemia L5178Y/R cell culture).
Format: functional, Mus musculus
Outline: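 Seeded at 4.0-6.0 × 10^4 cells/mL in duplicate. Drug added 1:10, at least eight concentrations, for 48 h of continuous exposure under 5% CO2. Cells counted by Coulter counter. ID50 is the concentration that halves the growth rate (doubles the generation time), read from the dose-response curve.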
With `CCCCCCCCCOc1cccc(N2C(N)=NC(N)=NC2(C)C)c1` the “Log 1/C” value was 6.57. With `CC(C)c1cccc(OCc2cccc(N3C(N)=NC(N)=NC3(C)C)c2)c1` the “Log 1/C” value was 5.87. For `CC1(C)N=C(N)N=C(N)N1c1cccc(CNc2cc(C(N)=O)cc(C(N)=O)c2)c1`, the “Log 1/C” value was 3.79. With `Cc1cccc(OCc2cccc(N3C(N)=NC(N)=NC3(C)C)c2)c1` the “Log 1/C” value was 5.59. With `CC1(C)N=C(N)N=C(N)N1c1cccc(COc2cccc(NC(N)=O)c2)c1` the “Log 1/C” value was 4.74. `CC1(C)N=C(N)N=C(N)N1c1cccc(OCCOc2cccc(C(F)(F)F)c2)c1` was tested, and the “Log 1/C” value was 5.85. In the case of `CC(=O)Nc1cccc(OCc2cccc(N3C(N)=NC(N)=NC3(C)C)c2)c1`, the “Log 1/C” value is reported as 4.95. `CC1(C)N=C(N)N=C(N)N1c1cccc([N+](=O)[O-])c1` was tested, and the “Log 1/C” value was 5.03. For `CC1(C)N=C(N)N=C(N)N1c1cccc(CSc2ccccc2)c1`, the “Log 1/C” value was 6.2. `CC1(C)N=C(N)N=C(N)N1c1cccc(C(O)c2ccccc2)c1` (configuration not stated) was tested, and the “Log 1/C” value was 4.17. For `CC1(C)N=C(N)N=C(N)N1c1cccc(OCCOc2ccccc2)c1`, the “Log 1/C” value was 5.02. `CC1(C)N=C(N)N=C(N)N1c1cccc(F)c1` was tested, and the “Log 1/C” value was 5.24. In the case of `CC(C)(C)c1cccc(N2C(N)=NC(N)=NC2(C)C)c1`, the “Log 1/C” value is reported as 6.03. With `CC1(C)N=C(N)N=C(N)N1c1cccc(Br)c1` the “Log 1/C” value was 5.9. For `CC1(C)N=C(N)N=C(N)N1c1cccc(I)c1`, the “Log 1/C” value was 5.91. With `CC1(C)N=C(N)N=C(N)N1c1cccc(OCc2ccc(Cl)c(Cl)c2)c1` the “Log 1/C” value was 5.8. For `CCCCCCCCCCCOc1cccc(N2C(N)=NC(N)=NC2(C)C)c1`, the “Log 1/C” value was 6.38. `CC1(C)N=C(N)N=C(N)N1c1cccc(COc2ccccc2)c1` was tested, and the “Log 1/C” value was 5.67. In the case of `CCc1cccc(OCc2cccc(N3C(N)=NC(N)=NC3(C)C)c2)c1`, the “Log 1/C” value is reported as 5.74. With `CC1(C)N=C(N)N=C(N)N1c1cccc(COc2cccc(C#N)c2)c1` the “Log 1/C” value was 5.25. `CCCCCCCCCCCCOc1cccc(N2C(N)=NC(N)=NC2(C)C)c1` was tested, and the “Log 1/C” value was 6.24. In the case of `CCCCCCCCCCCCCOc1cccc(N2C(N)=NC(N)=NC2(C)C)c1`, the “Log 1/C” value is reported as 6.52. With `CCCCCCc1cccc(N2C(N)=NC(N)=NC2(C)C)c1` the “Log 1/C” value was 6.39. In the case of `CC(C)(C)c1cccc(OCc2cccc(N3C(N)=NC(N)=NC3(C)C)c2)c1`, the “Log 1/C” value is reported as 6.08. With `CC1(C)N=C(N)N=C(N)N1c1cccc(COc2cccc(NC(=N)S)c2)c1` the “Log 1/C” value was 4.01. For `CCCCCCCCCCCCCCOc1cccc(N2C(N)=NC(N)=NC2(C)C)c1`, the “Log 1/C” value was 6.49. With `CC1(C)N=C(N)N=C(N)N1c1cccc(COc2cccc(Cl)c2)c1` the “Log 1/C” value was 5.93. `COc1cccc(OCc2cccc(N3C(N)=NC(N)=NC3(C)C)c2)c1` was tested, and the “Log 1/C” value was 5.36. With `CC1(C)N=C(N)N=C(N)N1c1cccc(COc2cccc(CO)c2)c1` the “Log 1/C” value was 4.77. For `CN(C)C(=O)c1cccc(COc2ccc(N3C(N)=NC(N)=NC3(C)C)cc2Cl)c1`, the “Log 1/C” value was 5.4. With `CC1(C)N=C(N)N=C(N)N1c1cccc(OCCCCOc2cccc(C(F)(F)F)c2)c1` the “Log 1/C” value was 6.28. `CC(=O)c1cccc(N2C(N)=NC(N)=NC2(C)C)c1` was tested, and the “Log 1/C” value was 4.56. For `CC1(C)N=C(N)N=C(N)N1c1cccc(OCCCCOc2ccccc2)c1`, the “Log 1/C” value was 5.3. `Cc1cccc(N2C(N)=NC(N)=NC2(C)C)c1` was tested, and the “Log 1/C” value was 4.97. In the case of `CC1(C)N=C(N)N=C(N)N1c1cccc(OCc2ccccc2)c1`, the “Log 1/C” value is reported as 5.19. For `CCCCOc1cccc(N2C(N)=NC(N)=NC2(C)C)c1`, the “Log 1/C” value was 5.95. For `CN(Cc1cnc2nc(N)nc(N)c2n1)c1ccc(C(=O)N[C@@H](CCC(=O)O)C(=O)O)cc1` [METHOTREXATE], the “Log 1/C” value was 2.9.
